One block for each compound: values may come before it. Calls of active or inactive are those of the source. The rule behind the calls is not given here.
Assays:
[1] = target: T1, Mineralocorticoid receptor (Rattus norvegicus) (UniProt P22199); experiment: Relative binding affinity to the rat mineralocorticoid receptor determined in rat renal cytosol using [3]Ald as ligand
T1 sequence (whole entry): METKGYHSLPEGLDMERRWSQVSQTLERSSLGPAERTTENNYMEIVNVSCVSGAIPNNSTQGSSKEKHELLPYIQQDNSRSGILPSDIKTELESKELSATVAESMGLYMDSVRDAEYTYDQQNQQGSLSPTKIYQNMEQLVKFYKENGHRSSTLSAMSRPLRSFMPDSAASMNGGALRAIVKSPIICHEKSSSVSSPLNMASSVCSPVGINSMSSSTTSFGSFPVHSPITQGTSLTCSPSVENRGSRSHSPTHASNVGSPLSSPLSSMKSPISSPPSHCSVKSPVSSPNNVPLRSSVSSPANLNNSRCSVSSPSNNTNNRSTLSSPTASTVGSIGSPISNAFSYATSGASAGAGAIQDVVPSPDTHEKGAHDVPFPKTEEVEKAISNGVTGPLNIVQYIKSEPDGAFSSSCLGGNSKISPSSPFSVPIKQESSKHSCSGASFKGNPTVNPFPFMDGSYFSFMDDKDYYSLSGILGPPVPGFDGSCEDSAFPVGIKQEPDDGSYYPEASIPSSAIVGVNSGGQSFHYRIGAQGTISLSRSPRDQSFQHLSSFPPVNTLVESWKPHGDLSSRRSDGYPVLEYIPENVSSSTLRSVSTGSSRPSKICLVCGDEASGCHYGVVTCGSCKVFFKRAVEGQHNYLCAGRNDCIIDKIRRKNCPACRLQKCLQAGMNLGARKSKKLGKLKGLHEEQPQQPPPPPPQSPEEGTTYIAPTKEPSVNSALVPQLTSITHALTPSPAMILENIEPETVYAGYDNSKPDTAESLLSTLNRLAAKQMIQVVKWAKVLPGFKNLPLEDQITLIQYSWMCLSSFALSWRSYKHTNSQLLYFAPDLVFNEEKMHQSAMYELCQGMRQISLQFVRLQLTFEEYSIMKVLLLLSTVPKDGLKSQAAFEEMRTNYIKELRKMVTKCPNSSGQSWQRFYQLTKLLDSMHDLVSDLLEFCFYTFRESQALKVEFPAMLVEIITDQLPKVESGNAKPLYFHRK
In short: (§1)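 Renal cytosol came from male Sprague-Dawley rats (4-8 weeks) adrenalectomized bilaterally 1 or 2 days earlier. It was incubated with various competitor concentrations and about 1 nM [3H]Ald for 42-48 h at 0 °C or 100-120 min at 25 °C. Bound and free steroid were separated by DCC.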

[2] = target: T1, Mineralocorticoid receptor (Rattus norvegicus); experiment: Relative potency compared to Aldosterone;Range 14-224; format: functional
Rattus norvegicus = species: Rattus norvegicus; experiment: Displacement of [3H]promegestone from progestin receptor of rat uterine cytosol at 0 degree Centigrade
In short: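 Uteri from estradiol-primed rats supplied the cytosol. It was incubated with various competitor concentrations and about 1 nM [3H]promegestone for 16-20 h at 0 °C. Bound and free steroid were separated by DCC. RBA (progesterone = 100%) = 100 × ratio of the 50%-inhibition concentrations of standard and competitor.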

[3] = target: T1, Mineralocorticoid receptor (Rattus norvegicus); experiment: Antagonist activity against Mineralocorticoid receptor was determined after subcutaneous administration in Male Sprague Dawley rats; format: functional, organism-based
In short: (§2)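 Male rats were bilaterally adrenalectomized (bioassay modified from Kagawa). Ald (1 µg/kg) was given sc, immediately followed by test compound in sesame oil sc or orally. Urine was collected from 2 to 6 h after steroid. Potency came from the urinary Na/K ratio of sample versus control, with 95% confidence limits.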

[4] = target: T1, Mineralocorticoid receptor (Rattus norvegicus); experiment: Relative binding affinity against mineralocorticoid receptor determined in rat renal cytosol using [3]Ald as ligand; in short: as §1
[5] = target: T1, Mineralocorticoid receptor (Rattus norvegicus); experiment: Agonist activity against Mineralocorticoid receptor was determined after subcutaneous administration in Male Sprague Dawley rats; (+) =positive; format: functional, organism-based; conditions: filed as agonist
[6] = target: T1, Mineralocorticoid receptor (Rattus norvegicus); experiment: Relative binding affinity against Mineralocorticoid Receptor in Male Sprague-Dawley rats
In short: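 Renal cytosol from male Sprague-Dawley rats (4-8 weeks) adrenalectomized bilaterally 1 or 2 days earlier. Incubated with various competitor concentrations and about 1 nM [3H]aldosterone, for 42-48 h at 0 °C or 100-120 min at 25 °C. Charcoal (DCC) separation of bound and free.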

[7] = target: T1, Mineralocorticoid receptor (Rattus norvegicus); experiment: In vivo relative Mineralocorticoid activity in Male Sprague-Dawley rats; format: functional, organism-based
[8] = target: T1, Mineralocorticoid receptor (Rattus norvegicus); experiment: Antagonist activity against Mineralocorticoid receptor after subcutaneous administration in Male Sprague Dawley rats; (+) =positive; format: functional, organism-based; conditions: filed as antagonist; in short: as §2
[9] = target: T1, Mineralocorticoid receptor (Rattus norvegicus); experiment: (§3) Relative anti-mineralocorticoid potency compared to Spironolactone after oral administration; format: functional, organism-based; in short: as §2
[10] = target: T2, Progesterone receptor (Rattus norvegicus) (UniProt Q63449); experiment: Relative binding affinity against progesterone receptor determined in rat […] cytosol using [3H]DHT as ligand
T2 sequence (whole entry): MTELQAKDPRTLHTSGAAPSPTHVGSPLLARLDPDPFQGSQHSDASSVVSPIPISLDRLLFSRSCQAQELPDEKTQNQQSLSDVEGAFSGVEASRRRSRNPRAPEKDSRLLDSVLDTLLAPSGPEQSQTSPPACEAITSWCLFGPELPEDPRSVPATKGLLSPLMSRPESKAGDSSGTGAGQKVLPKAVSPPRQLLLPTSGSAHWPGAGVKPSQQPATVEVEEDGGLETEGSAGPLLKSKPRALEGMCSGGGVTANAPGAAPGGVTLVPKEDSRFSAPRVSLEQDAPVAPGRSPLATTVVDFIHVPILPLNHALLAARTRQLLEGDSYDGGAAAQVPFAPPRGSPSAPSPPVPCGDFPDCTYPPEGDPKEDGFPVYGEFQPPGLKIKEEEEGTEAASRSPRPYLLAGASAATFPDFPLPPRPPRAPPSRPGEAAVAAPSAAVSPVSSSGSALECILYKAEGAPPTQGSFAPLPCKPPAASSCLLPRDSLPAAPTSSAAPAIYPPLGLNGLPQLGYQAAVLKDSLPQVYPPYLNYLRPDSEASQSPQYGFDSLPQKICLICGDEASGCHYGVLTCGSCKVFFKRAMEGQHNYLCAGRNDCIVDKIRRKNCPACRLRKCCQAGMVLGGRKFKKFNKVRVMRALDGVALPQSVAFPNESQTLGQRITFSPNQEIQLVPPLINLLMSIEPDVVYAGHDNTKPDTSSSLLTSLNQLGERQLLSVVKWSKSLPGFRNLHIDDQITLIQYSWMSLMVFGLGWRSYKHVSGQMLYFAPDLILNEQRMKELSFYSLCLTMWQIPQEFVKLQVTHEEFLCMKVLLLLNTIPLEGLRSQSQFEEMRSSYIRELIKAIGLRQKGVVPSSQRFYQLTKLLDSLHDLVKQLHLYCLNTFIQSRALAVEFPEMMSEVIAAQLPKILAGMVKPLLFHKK

[11] = target: T1, Mineralocorticoid receptor (Rattus norvegicus); experiment: Agonist activity against Mineralocorticoid receptor after subcutaneous administration in Male Sprague Dawley rats; (-) = negative; format: functional, organism-based
[12] = target: T1, Mineralocorticoid receptor (Rattus norvegicus); experiment: as §3; format: functional, organism-based; in short: as §2; remark: listed apart in the source
[13] = target: T1, Mineralocorticoid receptor (Rattus norvegicus); experiment: Antagonist activity against Mineralocorticoid receptor after oral administration in Male Sprague Dawley rats; (+) =positive; format: functional, organism-based; conditions: filed as antagonist; in short: as §2
[14] = target: T1, Mineralocorticoid receptor (Rattus norvegicus); experiment: Antagonist activity against Mineralocorticoid receptor after po administration in Male Sprague Dawley rats; (-) = negative; format: functional, organism-based; in short: as §2
[15] = target: T3, Androgen receptor (Rattus norvegicus) (UniProt P15207); experiment: Relative anti-androgenic activity as suppressive effect on weight increase of seminal vesicle in castrated immature rats given testosterone propionate (95% confidence limit); format: functional
T3 sequence (whole entry): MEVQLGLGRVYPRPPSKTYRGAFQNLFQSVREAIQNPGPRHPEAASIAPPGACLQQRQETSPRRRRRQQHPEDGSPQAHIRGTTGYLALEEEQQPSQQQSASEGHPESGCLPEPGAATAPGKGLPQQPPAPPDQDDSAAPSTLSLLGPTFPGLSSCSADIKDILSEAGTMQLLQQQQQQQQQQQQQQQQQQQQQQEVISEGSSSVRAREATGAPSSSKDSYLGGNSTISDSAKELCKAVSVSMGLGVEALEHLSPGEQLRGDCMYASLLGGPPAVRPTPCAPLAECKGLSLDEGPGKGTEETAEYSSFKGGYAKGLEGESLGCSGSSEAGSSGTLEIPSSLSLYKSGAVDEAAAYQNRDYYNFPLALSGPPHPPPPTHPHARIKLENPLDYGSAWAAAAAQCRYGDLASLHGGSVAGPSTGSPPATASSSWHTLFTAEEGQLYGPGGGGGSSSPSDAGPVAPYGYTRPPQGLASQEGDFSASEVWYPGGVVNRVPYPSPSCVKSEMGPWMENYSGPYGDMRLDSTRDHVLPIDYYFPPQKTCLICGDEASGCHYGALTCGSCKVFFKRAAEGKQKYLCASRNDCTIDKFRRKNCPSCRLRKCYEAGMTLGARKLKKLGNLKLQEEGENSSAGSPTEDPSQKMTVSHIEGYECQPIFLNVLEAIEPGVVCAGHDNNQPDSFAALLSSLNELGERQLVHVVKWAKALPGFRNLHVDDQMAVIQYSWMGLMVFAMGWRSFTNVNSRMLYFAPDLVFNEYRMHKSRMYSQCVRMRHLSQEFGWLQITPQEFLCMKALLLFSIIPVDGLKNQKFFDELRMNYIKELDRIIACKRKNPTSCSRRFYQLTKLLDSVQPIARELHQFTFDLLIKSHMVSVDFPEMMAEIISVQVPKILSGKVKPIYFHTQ
In short: (§4)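 Male Sprague-Dawley rats (3 weeks old) were castrated 3 days earlier. […] Suppression of accessory sex organ weight gain gave relative antiandrogenic activity.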

[16] = target: T3, Androgen receptor (Rattus norvegicus); experiment: Relative anti-androgenic activity as suppressive effect on weight increase of ventral prostate in castrated immature rats given testosterone propionate (95% confidence limit); format: functional; conditions: Prostate gland; in short: as §4
[17] = target: T1, Mineralocorticoid receptor (Rattus norvegicus); experiment: Relative potency compared to Aldosterone;Range is 72-216; format: functional
[18] = target: T1, Mineralocorticoid receptor (Rattus norvegicus); experiment: Relative potency compared to Aldosterone;Range 4.3-23; format: functional
[19] = target: T1, Mineralocorticoid receptor (Rattus norvegicus); experiment: Antagonist activity against Mineralocorticoid receptor after po administration in Male Sprague Dawley rats; (+) =positive; format: functional, organism-based; conditions: filed as antagonist; in short: as §2
[20] = target: T1, Mineralocorticoid receptor (Rattus norvegicus); experiment: Antagonist activity against Mineralocorticoid receptor after oral administration in Male Sprague Dawley rats; (-) = negative; format: functional, organism-based; in short: as §2
[21] = target: T1, Mineralocorticoid receptor (Rattus norvegicus); experiment: Relative potency compared to Aldosterone;Range is 53-97; format: functional
[22] = target: T1, Mineralocorticoid receptor (Rattus norvegicus); experiment: Agonist activity against Mineralocorticoid receptor after subcutaneous administration in Male Sprague Dawley rats; (+) =positive; format: functional, organism-based; conditions: filed as agonist
[23] = target: T1, Mineralocorticoid receptor (Rattus norvegicus); experiment: Antagonist activity against Mineralocorticoid receptor after subcutaneous administration in Male Sprague Dawley rats; (-) = negative; format: functional, organism-based; in short: as §2

RBA [1]: 30%
Relative potency [2]: 14
RBA (Rattus norvegicus): 56%
Activity [3]: inactive
RBA [4]: 580%
Activity [5]: Agonist
Compound: CC12CCC(=O)C=C1C1CC1C1C2C=CC2(C)C1CC[C@@]21CCC(=O)O1 (stereo partly drawn)

RBA [6]: 14%
Relative activity [7]: 0.14
Compound: C[C@]12C[C@H](O)[C@H]3[C@@H](CCC4=CC(=O)CC[C@@]43C)[C@@H]1CC[C@@H]2C(=O)CO

RBA [1]: 110%
Activity [8]: Antagonist
Relative potency [9]: 1.48
RBA [10]: 6.7%
Activity [11]: inactive
RBA [4]: 88%
Compound: CC12CCC(=O)C=C1[C@H]1C[C@H]1C1C2C=CC2(C)C1CC[C@@]21CCC(=O)O1 (stereo partly drawn)

Relative potency [12]: 0.93
Activity [13]: Antagonist
RBA [1]: 20%
Activity [8]: Antagonist
Relative potency [9]: 2.08
Activity [14]: inactive
RBA (Rattus norvegicus): 1.6%
RBA [4]: 22%
Activity [15]: 0.14
Activity [16]: 0.42
Compound: CC12C=CC(=O)C=C1C=CC1C2C=CC2(C)C1CC[C@@]21CCC(=O)O1 (stereo partly drawn)

RBA [1]: 200%
Relative potency [17]: 72
RBA [10]: 19%
Activity [3]: inactive
RBA [4]: 160%
Activity [5]: Agonist
Compound: CC12C=CC(=O)C=C1C=CC1C2C=CC2(C)C1C1CC1[C@@]21CCC(=O)O1 (stereo partly drawn)

Relative potency [18]: 4.3
Activity [19]: Antagonist
RBA [1]: 350%
RBA [10]: 23%
Activity [20]: inactive
Activity [3]: inactive
RBA [4]: 91%
Compound: CC(=O)S[C@@H]1CC2=CC(=O)C=CC2(C)C2C=CC3(C)C(C4CC4[C@@]34CCC(=O)O4)C21 (stereo partly drawn)

RBA [1]: 169%
Relative potency [21]: 53
RBA [10]: 14%
Activity [22]: Agonist
Activity [23]: inactive
RBA [4]: 43%
Compound: CC(=O)S[C@@H]1CC2=CC(=O)CCC2(C)C2C=CC3(C)C(CC[C@@]34CCC(=O)O4)C21 (stereo partly drawn)

Reference: ChEMBL document CHEMBL1123888, “Aldosterone antagonists. 2. Synthesis and biological activities of 11,12-dehydropregnane derivatives” (J Med Chem, 1987)
